Measurements from ChEMBL document CHEMBL3621182, “Adenosine analogs as inhibitors of tyrosyl-tRNA synthetase: Design, synthesis and antibacterial evaluation” (Bioorg Med Chem, 2015).
In brackets after ≈: the same amount, converted by molar mass.

Experiments:
[1] = test system: Escherichia coli; experiment: Antimicrobial activity against Escherichia coli ATCC 8739 by MTT assay; format: functional
Outline: (§1)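 Broth microdilution in LB medium with MTT read-out. Compound stock 1000 µg/ml in DMSO, diluted serially with sterile medium (50% v/v DMSO in PBS). Inoculum about 10^5 cfu/mL, incubated at 37°C. Then 3 mg/mL MTT in PBS added, 4-5 h at room temperature. Dye extracted with 10% SDS containing 5% isopropanol and HCl for 8-10 h. Absorbance at 570 nm gives MIC50.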

[2] = test system: Staphylococcus aureus; experiment: Antimicrobial activity against Staphylococcus aureus ATCC 6538 by MTT assay; format: functional; outline: as §1
[3] = Inhibition of Staphylococcus aureus tyrosyl-tRNA synthetase expressed in Escherichia coli assessed as reduction in tRNA aminoacylation pre-incubated for 10 mins before addition of Escherichia coli MRE600 tRNA and L-tyrosine
Outline: (§2)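 Tritiated tyrosine aminoacylation at 37°C. Mix (final): 100 mM Tris/Cl pH 7.9, 50 mM KCl, 16 mM MgCl2, 5 mM ATP, 3 mM DTT, 4 mg/ml E. coli MRE600 tRNA, 10 µM L-tyrosine including 0.3 µM L-[ring-3,5-3H]tyrosine. TyrRS (0.2 nM) preincubated 10 min at room temperature with a range of inhibitor concentrations. TCA precipitation onto filters, scintillation counting. Linear rates, under 50% tRNA acylation; IC50 at half activity.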

[4] = test system: Pseudomonas aeruginosa; experiment: Antimicrobial activity against Pseudomonas aeruginosa ATCC 9027 by MTT assay; format: functional; outline: as §1
[5] = Inhibition of Staphylococcus aureus tyrosyl-tRNA synthetase; outline: as §2

Row | SMILES | MIC50 [1] [µg/mL] | MIC50 [2] [µg/mL] | IC50 [3] [µM] | MIC50 [4] [µg/mL] | IC50 [5] [µM]
1 | Nc1ncnc2c1ncn2[C@@H]1O[C@H](COC(=O)c2ccccc2)[C@@H](O)[C@H]1O | 33.7 (≈ 90.7 µM) | 67.4 (≈ 181 µM) | 39 | 21.9 (≈ 59 µM) | 
2 | N[C@@H](Cc1ccc(O)cc1)C(=O)N[C@H](C(=O)O)[C@H]1[C@H](O)[C@]2(O)CO[C@@H]([C@@H]2O)N1O |  |  |  |  | < 0.001
3 | CC(=O)OC[C@H]1O[C@@H](n2cnc3c(N)ncnc32)[C@H](O)[C@@H]1O | 77.6 (≈ 251 µM) | > 100 |  | 58.2 (≈ 188 µM) | 
4 | CCCCCC(=O)OC[C@H]1O[C@@H](n2cnc3c(N)ncnc32)[C@H](O)[C@@H]1O | > 100 | > 100 | 77 | > 100 | 
5 | Nc1ncnc2c1ncn2[C@@H]1O[C@H](COC(=O)Cc2cccc(Br)c2)[C@@H](O)[C@H]1O | 38.1 (≈ 82.1 µM) | > 100 | 3.3 | 27.4 (≈ 59 µM) | 
6 | Nc1ncnc2c1ncn2[C@@H]1O[C@H](COC(=O)Cc2cccc(Cl)c2)[C@@H](O)[C@H]1O | 20.2 (≈ 48.1 µM) | 49.2 (≈ 117 µM) | 6 | 35.1 (≈ 83.6 µM) | 
7 | Nc1ncnc2c1ncn2[C@@H]1O[C@H](COC(=O)Cc2cccc(F)c2)[C@@H](O)[C@H]1O | 1.3 (≈ 3.22 µM) | 9.2 (≈ 22.8 µM) | 0.8 | 0.08 (≈ 0.198 µM) | 
8 | Nc1ncnc2c1ncn2[C@@H]1O[C@H](COC(=O)Cc2ccccc2O)[C@@H](O)[C@H]1O | 15.9 (≈ 39.6 µM) | 37.8 (≈ 94.2 µM) | 44 | 26 (≈ 64.8 µM) | 
9 | Nc1ncnc2c1ncn2[C@@H]1O[C@H](COC(=O)Cc2cccc(O)c2)[C@@H](O)[C@H]1O | 37 (≈ 92.2 µM) | > 100 | 9.3 | 27.3 (≈ 68 µM) | 
10 | Nc1ncnc2c1ncn2[C@@H]1O[C@H](COC(=O)Cc2ccc(Cl)c(Cl)c2)[C@@H](O)[C@H]1O | 19.4 (≈ 42.7 µM) | 48.5 (≈ 107 µM) | 97 | 21.4 (≈ 47.1 µM) | 
11 | Nc1ncnc2c1ncn2[C@@H]1O[C@H](COC(=O)Cc2ccccc2Cl)[C@@H](O)[C@H]1O | 7.4 (≈ 17.6 µM) | > 100 | 47 | 26.7 (≈ 63.6 µM) | 
12 | CCCC(=O)OC[C@H]1O[C@@H](n2cnc3c(N)ncnc32)[C@H](O)[C@@H]1O | > 100 | > 100 | 65 | 87.3 (≈ 259 µM) | 
13 | CCCCCCCC(=O)OC[C@H]1O[C@@H](n2cnc3c(N)ncnc32)[C@H](O)[C@@H]1O | > 100 | > 100 | 93 | > 100 | 
14 | CCCCCCCCCC(=O)OC[C@H]1O[C@@H](n2cnc3c(N)ncnc32)[C@H](O)[C@@H]1O | > 100 | > 100 | > 100 | > 100 | 
15 | Nc1ncnc2c1ncn2[C@@H]1O[C@H](COC(=O)c2ccc(Cl)cc2)[C@@H](O)[C@H]1O | 28.1 (≈ 69.2 µM) | > 100 | 43 | 19.3 (≈ 47.6 µM) | 
16 | Nc1ncnc2c1ncn2[C@@H]1O[C@H](COC(=O)c2cccc(Cl)c2)[C@@H](O)[C@H]1O | 11.3 (≈ 27.8 µM) | 9.4 (≈ 23.2 µM) | 28 | 8.7 (≈ 21.4 µM) | 
17 | Nc1ncnc2c1ncn2[C@@H]1O[C@H](COC(=O)c2cccc(F)c2)[C@@H](O)[C@H]1O | 5.3 (≈ 13.6 µM) | 20.4 (≈ 52.4 µM) | 11 | 3.5 (≈ 8.99 µM) | 
18 | Nc1ncnc2c1ncn2[C@@H]1O[C@H](COC(=O)c2ccc(F)cc2)[C@@H](O)[C@H]1O | 24.8 (≈ 63.7 µM) | > 100 | 51 | 11.2 (≈ 28.8 µM) | 
19 | Nc1ncnc2c1ncn2[C@@H]1O[C@H](COC(=O)c2ccc(Br)cc2)[C@@H](O)[C@H]1O | 10.1 (≈ 22.4 µM) | > 100 | 62 | 22.7 (≈ 50.4 µM) | 
20 | O=C(O)c1cn(C2CC2)c2cc(N3CCNCC3)c(F)cc2c1=O [CIPROFLOXACIN] | 0.67 (≈ 2.02 µM) |  |  | 0.1 (≈ 0.302 µM) | 
21 | CC1(C)S[C@@H]2[C@H](NC(=O)Cc3ccccc3)C(=O)N2[C@H]1C(=O)O [PENICILLIN G SODIUM] |  | 0.54 |  |  | 

Results, then the molecule that gave them:

Row | MIC50 [1] [µg/mL] | MIC50 [2] [µg/mL] | IC50 [3] [µM] | MIC50 [4] [µg/mL] | IC50 [5] [µM] | SMILES
22 | 40.6 (≈ 80.5 µM) | 38.3 (≈ 75.9 µM) | 3.7 | 18.8 (≈ 37.3 µM) |  | CC1(C)O[C@@H]2[C@H](O1)[C@@H](COC(=O)Cc1cccc(Br)c1)O[C@H]2n1cnc2c(N)ncnc21
23 | 27.8 (≈ 60.4 µM) | 44.9 (≈ 97.6 µM) | 6.3 | 22 (≈ 47.8 µM) |  | CC1(C)O[C@@H]2[C@H](O1)[C@@H](COC(=O)Cc1cccc(Cl)c1)O[C@H]2n1cnc2c(N)ncnc21
24 | 76.2 (≈ 172 µM) | > 100 | 7.1 | 24.8 (≈ 55.9 µM) |  | CC1(C)O[C@@H]2[C@H](O1)[C@@H](COC(=O)Cc1ccc(F)cc1)O[C@H]2n1cnc2c(N)ncnc21
25 | > 100 | > 100 | 5.6 | 21.2 (≈ 42 µM) |  | CC1(C)O[C@@H]2[C@H](O1)[C@@H](COC(=O)Cc1ccc(Br)cc1)O[C@H]2n1cnc2c(N)ncnc21
26 | 15.2 (≈ 33.1 µM) | 7.2 (≈ 15.7 µM) | 8.4 | 30.6 (≈ 66.5 µM) |  | CC1(C)O[C@@H]2[C@H](O1)[C@@H](COC(=O)Cc1ccc(Cl)cc1)O[C@H]2n1cnc2c(N)ncnc21
27 | 60.3 (≈ 136 µM) | > 100 | 1.1 | 12.9 (≈ 29.1 µM) |  | CC1(C)O[C@@H]2[C@H](O1)[C@@H](COC(=O)Cc1cccc(F)c1)O[C@H]2n1cnc2c(N)ncnc21
28 | 44.6 (≈ 101 µM) | > 100 | 19 | 17.4 (≈ 39.4 µM) |  | CC1(C)O[C@@H]2[C@H](O1)[C@@H](COC(=O)Cc1ccc(O)cc1)O[C@H]2n1cnc2c(N)ncnc21
29 | 37.2 (≈ 84.3 µM) | > 100 | 55 | 23 (≈ 52.1 µM) |  | CC1(C)O[C@@H]2[C@H](O1)[C@@H](COC(=O)Cc1ccccc1O)O[C@H]2n1cnc2c(N)ncnc21
30 | 18.9 (≈ 42.8 µM) | > 100 | 9.6 | 25.9 (≈ 58.7 µM) |  | CC1(C)O[C@@H]2[C@H](O1)[C@@H](COC(=O)Cc1cccc(O)c1)O[C@H]2n1cnc2c(N)ncnc21
31 | 27 (≈ 61.4 µM) | > 100 | 17 | 14.1 (≈ 32.1 µM) |  | Cc1ccc(CC(=O)OC[C@H]2O[C@@H](n3cnc4c(N)ncnc43)[C@@H]3OC(C)(C)O[C@@H]32)cc1
32 | 34 (≈ 68.8 µM) | 40.2 (≈ 81.3 µM) | > 100 | 19.3 (≈ 39 µM) |  | CC1(C)O[C@@H]2[C@H](O1)[C@@H](COC(=O)Cc1ccc(Cl)c(Cl)c1)O[C@H]2n1cnc2c(N)ncnc21
33 | 47.3 (≈ 97.4 µM) | > 100 | > 100 | 30.1 (≈ 62 µM) |  | COc1ccc(CC(=O)OC[C@H]2O[C@@H](n3cnc4c(N)ncnc43)[C@@H]3OC(C)(C)O[C@@H]32)cc1OC
34 | 29 (≈ 63.1 µM) | > 100 | 47 | 28 (≈ 60.9 µM) |  | CC1(C)O[C@@H]2[C@H](O1)[C@@H](COC(=O)Cc1ccccc1Cl)O[C@H]2n1cnc2c(N)ncnc21
35 | 25.7 (≈ 58 µM) | > 100 | 44 | 25.5 (≈ 57.5 µM) |  | CC1(C)O[C@@H]2[C@H](O1)[C@@H](COC(=O)Cc1ccccc1F)O[C@H]2n1cnc2c(N)ncnc21
36 | > 100 | > 100 | 7.7 | 26.1 (≈ 64.7 µM) |  | Nc1ncnc2c1ncn2[C@@H]1O[C@H](COC(=O)Cc2ccc(F)cc2)[C@@H](O)[C@H]1O
37 | 88.9 (≈ 191 µM) | 42.2 (≈ 90.9 µM) | 5.2 | 19.3 (≈ 41.6 µM) |  | Nc1ncnc2c1ncn2[C@@H]1O[C@H](COC(=O)Cc2ccc(Br)cc2)[C@@H](O)[C@H]1O
38 | 7.7 (≈ 18.3 µM) | 13.8 (≈ 32.9 µM) | 8.1 | 19.9 (≈ 47.4 µM) |  | Nc1ncnc2c1ncn2[C@@H]1O[C@H](COC(=O)Cc2ccc(Cl)cc2)[C@@H](O)[C@H]1O
39 | 9.8 (≈ 24.4 µM) | 44.3 (≈ 110 µM) | 23 | 25.9 (≈ 64.5 µM) |  | Nc1ncnc2c1ncn2[C@@H]1O[C@H](COC(=O)Cc2ccc(O)cc2)[C@@H](O)[C@H]1O
40 | 16.4 (≈ 41.1 µM) | 47.4 (≈ 119 µM) | 15 | 11.8 (≈ 29.5 µM) |  | Cc1ccc(CC(=O)OC[C@H]2O[C@@H](n3cnc4c(N)ncnc43)[C@H](O)[C@@H]2O)cc1
41 | 16.5 (≈ 37 µM) | > 100 | > 100 | 10.2 (≈ 22.9 µM) |  | COc1ccc(CC(=O)OC[C@H]2O[C@@H](n3cnc4c(N)ncnc43)[C@H](O)[C@@H]2O)cc1OC
42 | 23.6 (≈ 58.5 µM) | 51.4 (≈ 127 µM) | 40 | 35.8 (≈ 88.8 µM) |  | Nc1ncnc2c1ncn2[C@@H]1O[C@H](COC(=O)Cc2ccccc2F)[C@@H](O)[C@H]1O
